Assay results published in ChEMBL document CHEMBL2331324, “Synthesis and biological evaluation of guanidino analogues of roscovitine” (Eur J Med Chem, 2013).

How the values were obtained:
MCF7 [1] = assay: Ratio of compound IC50 to roscovitine IC50 for human MCF7 cells after 72 hrs by calcien AM dye based fluorescence analysis; format: functional
[2] = target: Aurora kinase A/B (Homo sapiens) (UniProt Q96GD4+O14965); assay: Activity at Aurora kinase A/B in human MCF7 cells assessed as histone H3 phosphorylation at Ser10 at 100 uM after 24 hrs by flow cytometry relative to untreated control; format: cell-based
Method in brief: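 Flow cytometry on MCF7 cells exposed 24 h to 100 µM. About one million cells fixed in 90% methanol, rehydrated, and labelled with primary antibody to pH3 Ser10, then an Alexa Fluor 488 secondary. Alexa read at 488/525 nm (ex/em). The value is the fraction of pH3-positive cells in treated cultures divided by that in untreated control.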

[3] = target: Cyclin-dependent kinase 2/cyclin E1 (Homo sapiens) (UniProt P24864+P24941); assay: Ratio of compound IC50 to roscovitine IC50 for recombinant CDK2/cyclin E (unknown origin); format: protein-complex assay
[4] = target: Cyclin-dependent kinase 1/cyclin B1 (Homo sapiens) (UniProt P06493+P14635); assay: Ratio of compound IC50 to roscovitine IC50 for recombinant CDK1/cyclin B (unknown origin); format: protein-complex assay
MCF7 [5] = assay: Cell cycle arrest in human MCF7 cells assessed as accumulation of cells in G2+M phase at 100 uM after 24 hrs by propidium iodide staining based flow cytometry relative to untreated control; format: functional
Method in brief: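 Flow cytometry on MCF7 cells given 100 µM for 24 h. About one million cells fixed in 90% methanol and rehydrated. DNA stained with propidium iodide, read at 488/575 nm (ex/em). The value is the G2+M fraction of treated cells divided by the G2+M fraction of untreated control cells.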

MCF7 [6] = assay: Cytotoxicity against human MCF7 cells assessed as inhibition of cell viability after 72 hrs by calcien AM dye based fluorescence analysis; format: functional; settings: MCF7, 72 h
Method in brief: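 MCF7 cells grown in DMEM with 10% FBS, 2 mM glutamine, penicillin and streptomycin at 37 °C and 5% CO2. About 10,000 cells per well, left 4 h, then a concentration range added in triplicate, DMSO ≤0.5% final. After 72 h, 1 µg/ml calcein AM (final) for 1 h; fluorescence read at 485/538 nm. Viability given as % of control; IC50 read graphically from dose-response curves; mean of ≥3 independent experiments.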

[7] = target: Cyclin-dependent kinase 2/cyclin E1 (Homo sapiens, UniProt P24941); assay: Inhibition of recombinant CDK2/cyclin E (unknown origin) using histone H1 as substrate in presence of [gamma-33P]ATP; format: protein-complex assay
[8] = target: Cyclin-dependent kinase 1/cyclin B1 (Homo sapiens, UniProt P06493); assay: Inhibition of recombinant CDK1/cyclin B (unknown origin) using histone H1 as substrate in presence of [gamma-33P]ATP; format: protein-complex assay
Chain of Cyclin-dependent kinase 1/cyclin B1 (P06493 whole entry): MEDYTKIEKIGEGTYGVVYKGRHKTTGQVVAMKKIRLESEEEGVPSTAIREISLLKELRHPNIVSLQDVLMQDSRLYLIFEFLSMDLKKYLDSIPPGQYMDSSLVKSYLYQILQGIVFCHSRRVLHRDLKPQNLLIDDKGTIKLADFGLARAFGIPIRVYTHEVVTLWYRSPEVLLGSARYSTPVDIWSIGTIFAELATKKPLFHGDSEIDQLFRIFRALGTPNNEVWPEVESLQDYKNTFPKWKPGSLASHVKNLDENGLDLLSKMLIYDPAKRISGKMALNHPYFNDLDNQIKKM
Chain of Cyclin-dependent kinase 1/cyclin B1 (P14635 whole entry, further chain): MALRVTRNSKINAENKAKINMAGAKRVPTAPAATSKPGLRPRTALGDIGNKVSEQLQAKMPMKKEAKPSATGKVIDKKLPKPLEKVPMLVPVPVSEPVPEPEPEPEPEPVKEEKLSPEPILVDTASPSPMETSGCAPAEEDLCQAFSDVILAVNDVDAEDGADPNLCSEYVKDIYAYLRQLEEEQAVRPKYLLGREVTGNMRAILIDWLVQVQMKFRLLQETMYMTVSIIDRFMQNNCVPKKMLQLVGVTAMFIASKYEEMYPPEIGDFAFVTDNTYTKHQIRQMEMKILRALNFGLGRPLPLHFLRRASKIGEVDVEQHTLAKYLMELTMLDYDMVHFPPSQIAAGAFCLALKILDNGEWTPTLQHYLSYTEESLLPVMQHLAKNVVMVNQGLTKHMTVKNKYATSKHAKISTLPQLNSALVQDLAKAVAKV

Chain of Aurora kinase A/B (Homo sapiens) (O14965 whole entry, looked up): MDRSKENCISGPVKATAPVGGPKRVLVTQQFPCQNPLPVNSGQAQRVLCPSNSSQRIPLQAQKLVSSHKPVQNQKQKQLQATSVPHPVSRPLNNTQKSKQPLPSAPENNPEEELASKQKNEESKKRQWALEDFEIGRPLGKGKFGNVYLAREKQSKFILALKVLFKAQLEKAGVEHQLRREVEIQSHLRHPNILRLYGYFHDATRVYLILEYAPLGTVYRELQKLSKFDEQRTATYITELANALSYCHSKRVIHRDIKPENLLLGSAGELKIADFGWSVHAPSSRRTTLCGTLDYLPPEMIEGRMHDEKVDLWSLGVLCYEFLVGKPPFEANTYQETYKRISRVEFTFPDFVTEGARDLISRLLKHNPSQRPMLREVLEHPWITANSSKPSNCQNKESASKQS
Chain of Aurora kinase A/B (Homo sapiens) (Q96GD4 whole entry, looked up): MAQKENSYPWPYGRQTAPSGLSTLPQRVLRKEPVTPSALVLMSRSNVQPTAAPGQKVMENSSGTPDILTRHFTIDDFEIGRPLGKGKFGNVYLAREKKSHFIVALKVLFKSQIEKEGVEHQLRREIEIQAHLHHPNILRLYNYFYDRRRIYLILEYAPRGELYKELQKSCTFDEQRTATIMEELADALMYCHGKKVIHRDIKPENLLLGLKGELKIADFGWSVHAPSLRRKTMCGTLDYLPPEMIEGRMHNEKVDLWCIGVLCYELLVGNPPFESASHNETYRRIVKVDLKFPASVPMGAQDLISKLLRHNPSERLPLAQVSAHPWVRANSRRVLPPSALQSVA
Chain of Cyclin-dependent kinase 1/cyclin B1 (Homo sapiens) (P06493 whole entry, looked up): as the sequence (P06493 whole entry) above
Chain of Cyclin-dependent kinase 1/cyclin B1 (Homo sapiens) (P14635 whole entry, looked up): as the sequence (P14635 whole entry, further chain) above

Row | SMILES | Ratio IC50 (MCF7 [1]) | Ratio [2] | Ratio IC50 [3] | Ratio IC50 [4] | Ratio (MCF7 [5]) | IC50 (MCF7 [6]) | IC50 [7] | IC50 [8]
1 | CCn1cnc2c(NC(=N)N)nc(N)nc21 | 2 | 0.1 | 5 | 5 | 1.6 | 54.3 µM | 1.7 µM | 12.6 µM
2 | CC(C)n1cnc2c(NC(=N)N)nc(NC3CC3)nc21 | – | 0.17 | – | – | 2.4 | 5.4 µM | 0.5 µM | 6.4 µM
3 | CC(C)n1cnc2c(NC(=N)N)nc(N3CCC[C@@H]3CO)nc21 | – | 0.1 | – | – | 2 | 20.4 µM | 0.67 µM | 6.2 µM
4 | CC(C)[C@H](CO)Nc1nc(NC(=N)N)c2ncn(C(C)C)c2n1 | – | 0.13 | – | – | 2.3 | 10.5 µM | 0.14 µM | 2 µM
5 | CC(C)[C@@H](N)COc1nc(NC(=N)N)c2ncn(C(C)C)c2n1 | – | 0.39 | – | – | 2.1 | 79.4 µM | 8 µM | 15.6 µM
6 | CC(C)[C@H](N)COc1nc(NC(=N)N)c2ncn(C(C)C)c2n1 | – | 0.09 | – | – | 1.7 | 3.4 µM | 1.8 µM | 1.1 µM
7 | CC[C@H](CO)Nc1nc(NCc2ccccc2)c2ncn(C(C)C)c2n1 [SELICICLIB] | – | – | – | – | – | 20.2 µM | – | –
8 | CC(C)n1cnc2c(NC(=N)N)nc(OC[C@H]3CCCN3)nc21 | – | – | – | – | 1.3 | > 100 µM | 23.6 µM | 81.5 µM
9 | N=C(N)Nc1nc(N)nc2c1ncn2CCN | – | – | – | – | 1 | > 100 µM | > 100 µM | > 50 µM
10 | CC(C)n1cnc2c(N)nc(N)nc21 | – | – | – | – | 0.9 | > 100 µM | 22.2 µM | 64.9 µM
11 | CC(C)n1cnc2c(NC(=N)N)nc(NCCO)nc21 | – | 0.15 | – | – | 2.9 | 12.4 µM | 0.82 µM | 15.1 µM
12 | CC(C)n1cnc2c(NC(=N)N)nc(NCCCO)nc21 | – | 0.18 | – | – | 2.5 | 8.8 µM | 0.18 µM | 4.1 µM
13 | CCCn1cnc2c(NC(=N)N)nc(N)nc21 | – | 6.71 | – | – | 4 | 36.5 µM | 10.7 µM | 55.9 µM
14 | N=C(N)Nc1nc(N)nc2c1ncn2CC(F)(F)F | – | – | – | – | 0.8 | > 100 µM | > 100 µM | > 100 µM
15 | CC(C)n1cnc2c(NC(=N)N)nc(NCCCCCCO)nc21 | – | 0.33 | – | – | 2 | 5.2 µM | 1.6 µM | 4.2 µM
16 | CC(C)n1cnc2c(NC(=N)N)nc(N3CCC[C@H]3CO)nc21 | – | 0.11 | – | – | 1.7 | 6.2 µM | 0.16 µM | 1.5 µM
17 | CCn1cnc2c(N)nc(N)nc21 | – | – | – | – | 1.2 | > 100 µM | 7.9 µM | 37.5 µM
18 | Cn1cnc2c(NC(=N)N)ncnc21 | – | – | – | – | 1 | > 100 µM | > 100 µM | > 100 µM
19 | CC(C)n1cnc2c(NC(=N)N)nc(N)nc21 | 4 | 0.18 | 5 | 5 | 2 | 97.2 µM | 1.3 µM | 14.8 µM
20 | [N-]=[N+]=NCCn1cnc2c(NC(=N)N)nc(N)nc21 | – | – | – | – | 1.4 | > 100 µM | 74.9 µM | > 100 µM
21 | CC[C@H](N)COc1nc(NC(=N)N)c2ncn(C(C)C)c2n1 | – | 0.07 | – | – | 1.5 | 16.3 µM | 6.2 µM | 8.1 µM
22 | N=C(N)Nc1nc(N)nc2c1ncn2CCO | – | – | – | – | 0.9 | > 100 µM | > 100 µM | > 100 µM
23 | CC(C)n1cnc2c(NC(=N)N)nc(OC[C@@H]3CCCN3)nc21 | – | 0.8 | – | – | 1.7 | > 100 µM | 25.2 µM | > 100 µM
24 | CN(C)c1nc(N)nc2c1ncn2CCN=[N+]=[N-] | – | – | – | – | 1 | > 100 µM | > 100 µM | > 100 µM
25 | CC[C@@H](N)COc1nc(NC(=N)N)c2ncn(C(C)C)c2n1 | – | 1.08 | – | – | 0.8 | > 100 µM | 13.3 µM | 47.6 µM
26 | Cn1cnc2c(NC(=N)N)nc(N)nc21 | – | 0.81 | – | – | 1.5 | > 100 µM | 6.8 µM | 38.2 µM
27 | CC(C)Cn1cnc2c(NC(=N)N)nc(N)nc21 | – | 7 | – | – | 3.5 | 96.6 µM | 66.5 µM | > 100 µM
28 | CC(C)[C@@H](CO)Nc1nc(NC(=N)N)c2ncn(C(C)C)c2n1 | – | 0.09 | – | – | 1.8 | 2.1 µM | 0.071 µM | 1.1 µM
